Test results reported in ChEMBL document CHEMBL3792331, “Identification and synthesis of potent and selective pyridyl-isoxazole based agonists of sphingosine-1-phosphate 1 (S1P1)” (Bioorg Med Chem Lett, 2016).

Assays:
Rattus norvegicus [1] = assay: Reduction in circulating lymphocytes in Lewis rat at 1 mg/kg, po after 4 hrs; format: functional
How it was run: (§1)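 Healthy Lewis rats dosed orally with test article as solution or suspension in vehicle, or vehicle alone. Blood drawn at 4 h and 24 h. Circulating lymphocyte percentage measured by hematology analyzer, expressed as reduction versus the vehicle group. Group average, n = 3–4.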

Rattus norvegicus [2] = assay: Reduction in circulating lymphocytes in Lewis rat at 1 mg/kg, po after 24 hrs; format: functional; how it was run: as §1
[3] = Plasma concentration Lewis rat at 1 mg/kg, po after 24 hrs; format: ADME, organism-based
How it was run: (§2)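 Lewis rats given 1.0 mg/kg orally as solution or suspension in vehicle. Plasma drug concentration measured in blood drawn at 4 h and 24 h; 4 h/24 h ratio taken from these values.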

Plasma = assay: Ratio of plasma concentration Lewis rat at 1 mg/kg, po after 4 hrs to plasma concentration Lewis rat at 1 mg/kg, po after 24 hrs; format: ADME, organism-based; settings: in vivo; how it was run: as §2
[4] = Plasma concentration Lewis rat at 1 mg/kg, po after 4 hrs; format: ADME, organism-based; how it was run: as §2
[5] = Selectivity index, ratio of EC50 for agonist activity at human S1P3 receptor expressed in EDG3-Ga15-bla HEK293T cell membranes to EC50 for agonist activity at human S1P1 receptor expressed in CHO cell membranes; format: cell-based
How it was run: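 S1P3/S1P1 ratio of GTPγ[35S] EC50s. Membranes from EDG3-Ga15-bla HEK293T (S1P3) or S1P1/CHO cells, […], 0.2 nM final [35S]GTP. HEPES pH 7.5 buffer with MgCl2, NaCl, EGTA, DTT, GDP, BSA and saponin. 45 min at room temperature, filtration read-out. Each EC50 taken at 50% of the compound's own Ymax.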

[6] = biological target: Sphingosine 1-phosphate receptor 1 (Homo sapiens, UniProt P21453); assay: Agonist activity at human S1P1 receptor expressed in CHO cell membranes assessed as stimulation of [35S]GTPgamma binding incubated for 45 mins by liquid scintillation counting method
How it was run: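 Membranes from S1P1/CHO cells (S1P1) or EDG3-Ga15-bla HEK293T cells (S1P3), final protein […], with 3-fold compound dilutions. Buffer: 20 mM HEPES pH 7.5, 10 mM MgCl2, 150 mM NaCl, 1 mM EGTA, 1 mM DTT, GDP, 0.1% fatty acid free BSA, saponin. [35S]GTP 0.2 nM final. Room temperature, 45 min. Filtered, washed with water, dried 60 °C. EC50 taken at 50% of each compound's Ymax.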

Sphingosine 1-phosphate receptor 1, sequence (P21453 whole entry): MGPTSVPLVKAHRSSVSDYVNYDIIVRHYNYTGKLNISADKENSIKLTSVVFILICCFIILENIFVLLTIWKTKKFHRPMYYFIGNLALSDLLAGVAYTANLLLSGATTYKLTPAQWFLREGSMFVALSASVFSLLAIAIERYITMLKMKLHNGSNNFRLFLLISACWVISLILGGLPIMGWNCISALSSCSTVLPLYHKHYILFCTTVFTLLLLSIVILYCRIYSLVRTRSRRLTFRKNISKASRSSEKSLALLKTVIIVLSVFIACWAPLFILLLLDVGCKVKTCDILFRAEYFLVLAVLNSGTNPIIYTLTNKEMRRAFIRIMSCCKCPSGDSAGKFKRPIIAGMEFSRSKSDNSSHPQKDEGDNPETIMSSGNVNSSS

Row | Compound | inhibition in vivo at 1 mg/kg (Rattus norvegicus [1]) [%] | inhibition in vivo at 1 mg/kg (Rattus norvegicus [2]) [%] | concentration at 24 h [3] [nM] | Ratio (Plasma) | concentration at 4 h [4] [nM] | Ratio EC50 [5] | EC50 [6] [nM]
1 | CCc1c(-c2nc(-c3ccc(CN4CC(C(=O)O)C4)cc3)no2)noc1-c1ccccn1 | 84 | 58 | 64 | 15 | 972 | 550 | 3.4
2 | O=C(O)C1CN(Cc2ccc(-c3noc(-c4onc(-c5ccccc5)c4C(F)(F)F)n3)cc2)C1 | 78 | 91 | – | 3 | 2130 | – | –
